Reference: ChEMBL document CHEMBL1154307, “Eucalmaidins A-E, (+)-oleuropeic acid derivatives from the fresh leaves of Eucalyptus maideni” (J Nat Prod, 2009)
The source made the active and inactive calls. No cut-off for these calls is given here.

Legend:
Human alphaherpesvirus 1 = assay: Antiviral activity against HSV1 infected in african green monkey Vero cells assessed as inhibition of virus-induced cytopathic effect after 3 days by crystal violet staining; assay type: functional
Procedure, shortened: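 Vero cells grown 24 h in 24-well plates, then infected with 30 PFU HSV-1 together with serial sample dilutions in DMEM containing 2% FBS, adjusted to pH 7.2 with NaHCO3 and Hepes. Overlay medium held 1% methylcellulose. After 3 days, cells were fixed with formalin, stained with crystal violet, and plaques counted. The concentration giving 100% plaque reduction versus untreated infected control was read from graphic plots.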

[1] = Cytotoxicity against african green monkey Vero cells after 3 days by MTT assay; assay type: cell-based; details: chlorocebus sabaeus, read-out: MNCC
Procedure, shortened: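 Confluent Vero monolayers were exposed in triplicate to serial sample dilutions in DMEM with 2% FBS (pH 7.2) for 3 days. MTT was then added for 4 h and the formazan dissolved in DMSO. OD was read at 540 and 630 nm against untreated control. The maximal noncytotoxic concentration was taken as the highest concentration showing no cytotoxic effect.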

Structure (SMILES)	inhibition (Human alphaherpesvirus 1)	MNTC at 72 h [1]	Concentration giving 100% plaque reduction (IC100) (Human alphaherpesvirus 1)
COc1cc([C@@H]2c3cc(O)c(OC)cc3C[C@H](CO)[C@H]2CO[C@@H]2O[C@H](CO)[C@@H](O)[C@H](O)[C@H]2O)ccc1O	inactive	380 µM	–
CC(C)(O)C1CC=C(C(=O)O)CC1 (racemic)	inactive	> 1090 µM	–
Nc1nc2c(ncn2COCCO)c(=O)[nH]1 [ACYCLOVIR]	–	–	0.0043 mM
Cc1cc(=O)c2c(O)cc(O[C@@H]3O[C@H](COC(=O)C4=CC[C@H](C(C)(C)O)CC4)[C@@H](O)[C@H](O)[C@H]3O)cc2o1 [CYPELLOCARPA C]	inactive	> 380 µM	–
CC(C)(O)[C@H]1CC=C(C(=O)OC[C@H]2O[C@@H](Oc3cc(C(=O)O)cc(O)c3O)[C@H](O)[C@@H](O)[C@@H]2O)CC1 [CYPELLOCARPIN A]	inactive	30 µM	–
CC1(O)CC(=O)c2c(O)cc(O[C@@H]3O[C@H](COC(=O)C4=CC[C@H](C(C)(C)O)CC4)[C@@H](O)[C@H](O)[C@H]3O)cc2O1 (stereo partly specified) [CYPELLOCARPIN B]	inactive	20 µM	–
CC(C)(O)[C@H]1CC=C(C(=O)OC[C@H]2O[C@@H](O)[C@H](O)[C@@H](O)[C@@H]2O)CC1 [EUCALMAIDIN A]	inactive	> 580 µM	–
CC(C)(O)[C@H]1CC=C(C(=O)OC[C@H]2O[C@@H](Oc3c(O)cc(C(=O)O)cc3O)[C@H](O)[C@@H](O)[C@@H]2O)CC1 [EUCALMAIDIN B]	inactive	400 µM	–
COc1cc(C(=O)O)cc(OC)c1O[C@@H]1O[C@H](COC(=O)C2=CC[C@H](C(C)(C)O)CC2)[C@@H](O)[C@H](O)[C@H]1O [EUCALMAIDIN C]	inactive	380 µM	–
O=c1c(O)c(-c2ccc(O)c(O)c2)oc2cc(O)cc(O)c12 [QUERCETIN]	–	< 20 µM	0.33 mM
C[C@@H]1O[C@@H](Oc2c(-c3ccc(O)c(O)c3)oc3cc(O)cc(O)c3c2=O)[C@H](O)[C@H](O)[C@H]1O [QUERCITRIN]	inactive	10 µM	–
